For 22 compounds, Activity results are on record in ChEMBL document CHEMBL4265908, “Structure-activity and structure-property relationships of novel Nrf2 activators with a 1,2,4-oxadiazole core and their therapeutic effects on acetaminophen (APAP)-induced acute liver injury” (Eur J Med Chem, 2018).

Holding throughout (assay type): cell-based
Data set [1] has as its target T1, Nuclear factor erythroid 2-related factor 2 (Homo sapiens) (UniProt Q16236).
T1 sequence (whole entry): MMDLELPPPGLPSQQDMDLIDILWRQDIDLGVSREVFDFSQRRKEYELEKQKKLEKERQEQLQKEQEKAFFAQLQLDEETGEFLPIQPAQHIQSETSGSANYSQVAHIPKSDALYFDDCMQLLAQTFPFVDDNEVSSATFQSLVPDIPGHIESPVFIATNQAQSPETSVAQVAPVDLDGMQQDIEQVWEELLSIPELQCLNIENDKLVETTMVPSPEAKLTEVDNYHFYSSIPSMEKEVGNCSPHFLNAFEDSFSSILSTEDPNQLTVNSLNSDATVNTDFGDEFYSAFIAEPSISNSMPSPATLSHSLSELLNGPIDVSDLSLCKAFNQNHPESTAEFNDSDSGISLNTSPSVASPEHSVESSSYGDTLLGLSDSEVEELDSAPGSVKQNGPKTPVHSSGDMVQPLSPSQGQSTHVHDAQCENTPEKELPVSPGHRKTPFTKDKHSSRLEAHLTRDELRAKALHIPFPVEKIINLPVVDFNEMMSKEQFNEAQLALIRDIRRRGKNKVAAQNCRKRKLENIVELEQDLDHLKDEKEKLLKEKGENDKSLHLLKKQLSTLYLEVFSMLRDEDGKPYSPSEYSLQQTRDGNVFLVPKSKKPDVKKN
As to the kind of experiment: Activation of Nrf2 in human HepG2-ARE-C8 cells assessed as induction of ARE-mediated luciferase activity at 0.01 uM after 24 hrs by luciferase reporter gene assay relative to control. In a few lines:
(§1)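 HepG2-ARE-C8 cells stably carrying ARE-luciferase, grown in DMEM with 10% FBS at 37 °C and 5% CO2. Seeded at 5 × 10^4 cells/well, left overnight, then given compound diluted from a 10 mM DMSO stock for 24 h. Cells lysed and luciferase read as RLU. Inductivity = (RLUtest − RLUblank)/(RLUcontrol − RLUblank), with DMSO as control. Mean ± SEM of three experiments.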
For orientation: A reporter such as luciferase makes a cellular process visible.

In a further data set the test system is HepG2. Put plainly: Cytotoxicity against human HepG2 cells at 80 uM after 24 hrs by MTT assay. As to conditions: hepg2, 24 h. (Tetrazolium assays rely on reduction of a dye to a coloured formazan, in cell work by metabolically active cells.)
Data set [2] deals with T1, Nuclear factor erythroid 2-related factor 2 (Homo sapiens). As to the kind of experiment: Activation of Nrf2 in human HepG2-ARE-C8 cells assessed as induction of ARE-mediated luciferase activity at 0.1 uM after 24 hrs by luciferase reporter gene assay relative to control. A digest of the protocol: as §1
Data set [3] has the same target. As to the kind of experiment: Activation of Nrf2 in human HepG2-ARE-C8 cells assessed as induction of ARE-mediated luciferase activity at 1 uM after 24 hrs by luciferase reporter gene assay relative to control. A digest of the protocol: as §1
Data set [4] has the same target. Put plainly: Activation of Nrf2 in human HepG2-ARE-C8 cells assessed as induction of ARE-mediated luciferase activity at 20 uM after 24 hrs by luciferase reporter gene assay relative to control. In a few lines: as §1
Data set [5] has the same target. Put plainly: Activation of Nrf2 in human HepG2-ARE-C8 cells assessed as induction of ARE-mediated luciferase activity at 40 uM after 24 hrs by luciferase reporter gene assay relative to control. A digest of the protocol:
as §1

For data set [6] the target is unchanged. As to the kind of experiment: Activation of Nrf2 in human HepG2-ARE-C8 cells assessed as induction of ARE-mediated luciferase activity at 80 uM after 24 hrs by luciferase reporter gene assay relative to control. A digest of the protocol:
as §1

Take `Fc1ccc(F)c(-c2nc(-c3ccc4nc[nH]c4c3)no2)c1`: the Activity in data set [1] is 2.31; in the data set on HepG2, “Non-Toxic”; in data set [2], 4.15; in data set [3], 5.24; in data set [4] it was 16.9; in data set [5] it was 20.2. Further, the Activity in data set [6] was 21.9.
With `Fc1cccc(-c2nc(-c3ccc4nc[nH]c4c3)no2)c1F`, the Activity is 1.77 in data set [1]; “Non-Toxic” in the data set with HepG2; 2.22 in data set [2]; 3.7 in data set [3]; 4.55 in data set [4]; 10.7 in data set [5]. For the same compound, the Activity in data set [6] turned out to be 16.5.
For `CC(=O)c1ccc(-c2noc(-c3ccc(F)c(F)c3)n2)cc1`, the Activity in data set [1] is 1.25; in the data set with HepG2 it was “Non-Toxic”; in data set [2], 2.03; in data set [3], 2.04; in data set [4], 2.61; in data set [5] it was 3.78. Moreover, the Activity in data set [6] amounted to 5.01.
Take `COc1cc(OC)cc(-c2noc(-c3ccc(F)c(F)c3)n2)c1`: the Activity in data set [1] was 1.87; in the data set on HepG2, “Non-Toxic”; in data set [2], 1.91; in data set [3] it was 2.15; in data set [4], 3.45; in data set [5], 3.55. Besides, the Activity in data set [6] was 4.45.
Consider `Brc1ccc(-c2nc(-c3ccc4nc[nH]c4c3)no2)cc1`, for which the Activity in data set [1] was 0.22; with HepG2, “Non-Toxic”; in data set [2] it was 0.25; in data set [3] it was 0.87; in data set [4] it was 13.4; in data set [5], 3.44. Moreover, the Activity in data set [6] was 2.75.
For the compound `Fc1ccc(-c2nc(-c3ccc4nc[nH]c4c3)no2)cc1Cl`, the Activity came to 1.04 in data set [1]; 3.88 in data set [2]; 3.22 in data set [3]; 7.53 in data set [4]; 9.59 in data set [5]; 12.5 in data set [6].
For `Fc1ccc(-c2nc(-c3ncccc3F)no2)cc1F`, the Activity in data set [1] is 1.15; in the data set with HepG2 it was “Non-Toxic”; in data set [2], 1.25; in data set [3], 1.56; in data set [4], 1.75; in data set [5] it was 2.52. Moreover, the Activity in data set [6] stood at 2.95.
Take `Fc1cccc(-c2noc(-c3ccc(F)c(F)c3)n2)c1`: the Activity in data set [1] is 0.92; in the data set with HepG2 it was “Non-Toxic”; in data set [2] it was 1.81; in data set [3], 2.05; in data set [4] it was 2.76; in data set [5] it was 3.45. For the same compound, in data set [6], the Activity is 5.46.
On to `Fc1ccc(-c2noc(-c3ccc(F)c(F)c3)n2)nc1`, for which the Activity is 0.96 in data set [1]; “Non-Toxic” in the data set with HepG2; 1.97 in data set [2]; 2.17 in data set [3]; 2.95 in data set [4]; 5.79 in data set [5]. Besides, the Activity in data set [6] is 6.35.
For the compound `Fc1ccc(-c2nc(-c3ccccc3F)no2)cc1F`, the Activity is 3.85 in data set [1]; “Non-Toxic” with HepG2; 3.96 in data set [2]; 4.25 in data set [3]; 4.85 in data set [4]; 5.91 in data set [5]. In addition, in data set [6], the Activity amounted to 6.95.
For the compound `Clc1ccc(-c2nc(-c3ccc4nc[nH]c4c3)no2)cc1`, the Activity in data set [1] was 0.33; with HepG2, “Non-Toxic”; in data set [2] it was 0.72; in data set [3], 1.64; in data set [4], 15.5; in data set [5], 18.5. In addition, the Activity in data set [6] was 14.1.
Regarding `Fc1ccccc1-c1nc(-c2ccc3nc[nH]c3c2)no1`, the Activity was 2.01 in data set [1]; “Non-Toxic” in the data set with HepG2; 4.51 in data set [2]; 12 in data set [3]; 12.7 in data set [4]; 15 in data set [5]. The Activity in data set [6] came to 19.1.
Turning to `Fc1ccc(-c2noc(-c3ccc(F)c(F)c3)n2)cc1`, the Activity is 1.76 in data set [1]; “Non-Toxic” with HepG2; 2.12 in data set [2]; 2.05 in data set [3]; 3.75 in data set [4]; 5.68 in data set [5]. Besides, the Activity in data set [6] was determined as 6.93.
Regarding `Fc1ccc(-c2nc(-c3ccc4nc[nH]c4c3)no2)c(Cl)c1`, the Activity in data set [1] was 0.68; with HepG2, “Non-Toxic”; in data set [2], 2.98; in data set [3] it was 4.22; in data set [4] it was 11.8; in data set [5], 14.7. Further, the Activity in data set [6] was 18.3.
Regarding `Fc1cc(F)c(-c2nc(-c3ccc4nc[nH]c4c3)no2)cc1Cl`, the Activity in data set [1] is 1.94; in the data set with HepG2 it was “Non-Toxic”; in data set [2], 1.18; in data set [3], 1.26; in data set [4] it was 3.35; in data set [5], 5.14. Further, the Activity in data set [6] was determined as 7.61.
With `Fc1ccc(-c2nc(-c3ccc(Cl)cc3)no2)cc1F`, the Activity in data set [1] is 2.85; in the data set with HepG2, “Non-Toxic”; in data set [2], 3.06; in data set [3], 3.85; in data set [4], 7.65; in data set [5], 8.29. Further, the Activity in data set [6] was 9.95.
As for `Fc1ccc(-c2nc(-c3ccncc3)no2)cc1F`, the Activity was 1.08 in data set [1]; “Non-Toxic” in the data set with HepG2; 1.62 in data set [2]; 1.07 in data set [3]; 1.29 in data set [4]; 1.72 in data set [5]. The Activity in data set [6] stood at 2.88.
Turning to `Fc1ccc(-c2noc(-c3ccc(F)c(F)c3)n2)cc1F`, the Activity in data set [1] is 1.42; in the data set with HepG2, “Non-Toxic”; in data set [2], 1.36; in data set [3] it was 1.73; in data set [4] it was 1.73; in data set [5] it was 2.68. Also, the Activity in data set [6] came out at 2.56.
`Fc1ccc(-c2nc(-c3ccc4nc[nH]c4c3)no2)c(F)c1`: the Activity in data set [1] was 1.62; in the data set on HepG2 it was “Non-Toxic”; in data set [2], 2.17; in data set [3] it was 2.48; in data set [4], 4.58; in data set [5], 7.34. The Activity in data set [6] was 8.36.
For `Fc1ccc(-c2nc(-c3ncccn3)no2)cc1F`, the Activity in data set [1] was 0.92; in the data set on HepG2, “Non-Toxic”; in data set [2], 1.06; in data set [3] it was 1.07; in data set [4], 2.05; in data set [5], 2.95. Moreover, in data set [6], the Activity came out at 5.82.
Take `Fc1cc(F)c(-c2nc(-c3ccc4nc[nH]c4c3)no2)cc1F`: the Activity in data set [1] was 1.55; in the data set with HepG2 it was “Non-Toxic”; in data set [2], 1.86; in data set [3] it was 2.15; in data set [4] it was 3.95; in data set [5], 4.36. In addition, the Activity in data set [6] came to 7.92.
As for `Fc1ccc(-c2nc(-c3ccc4[nH]cnc4c3)no2)cc1Cl`, the Activity entry in the data set with HepG2 is given as “Non-Toxic”.
